Values after ≈ are worked out from the molar mass of the structure shown.
Assays:
[1] = system: Klebsiella pneumoniae; assay: In vitro for antibacterial activity against Klebsiella pneumoniae; format: functional
Procedure, shortened: (§1)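 MIC by serial 2-fold broth dilution in nutrient broth with an inoculum of 10^6 CFU/mL. Compound range was 0.0005–250 μg/mL. Plates were incubated 18 h at 37 °C. MIC was taken as the lowest concentration preventing visible growth.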

[2] = system: Morganella morganii; assay: In vitro for antibacterial activity against Morganella morganii; format: functional; procedure, shortened: as §1
[3] = system: Enterobacter cloacae; assay: In vitro for antibacterial activity against Enterobacter cloacae; format: functional
[4] = system: Enterococcus faecalis; assay: In vitro for antibacterial activity against Enterococcus faecalis; format: functional; procedure, shortened: as §1
[5] = system: Serratia marcescens; assay: In vitro for antibacterial activity against Serratia marcescens; format: functional; procedure, shortened: as §1
[6] = system: Streptococcus pneumoniae; assay: Antibacterial activity against Streptococcus pneumoniae; format: functional
[7] = system: Staphylococcus aureus; assay: Antibacterial activity against Staphylococcus aureus; format: functional
[8] = system: Proteus mirabilis; assay: In vitro for antibacterial activity against Proteus mirabilis; format: functional; procedure, shortened: as §1
[9] = system: Pseudomonas aeruginosa; assay: In vitro for antibacterial activity against Pseudomonas aeruginosa; format: functional; procedure, shortened: as §1
[10] = system: Escherichia coli; assay: In vitro for antibacterial activity against Escherichia coli; format: functional; procedure, shortened: as §1
[11] = system: Bacteroides fragilis; assay: In vitro for antibacterial activity against […].; format: functional; procedure, shortened: as §1
[12] = Solubility was measured at PH - 7.2 buffer
[13] = system: Staphylococcus aureus; assay: animal or person; format: functional; details: in Mus musculus, po, read-out: PD50
[14] = system: Streptococcus pneumoniae; assay: animal or person; format: functional; details: in Mus musculus, po, read-out: PD50
[15] = system: Pseudomonas aeruginosa; assay: animal or person; format: functional; details: in Mus musculus, po, read-out: PD50
[16] = system: Escherichia coli; assay: Compound was tested for […] against Escherichia coli A 15119 after oral administration of drug in mice; format: functional; details: read-out: PD50
Procedure, shortened: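 Mouse protection test against systemic infection. Compound was dissolved in sterile water and given orally to female OF1-strain Swiss mice weighing 18–25 g, with five mice per group.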

[17] = Lethal dose was determined in OF1-strain female Swiss mice after oral administration of the drug; details: mouse, in vivo
[18] = Lethal dose was determined in OF1-strain female Swiss mice after intra venous administration of the drug; details: mouse, in vivo, iv
[19] = Partition coefficient (logD); details: octanol/water
[20] = % dose recovered in mouse urine; details: % recovery
[21] = in vivo; details: mouse, plasma, T1/2
[22] = species: Mus musculus; details: in vivo

| SMILES | MIC [1] | MIC [2] | MIC [3] | MIC [4] | MIC [5] | MIC [6] | MIC [7] | MIC [8] | MIC [9] | MIC [10] | MIC [11] | logD [19] | also measured |
| --- | --- | --- | --- | --- | --- | --- | --- | --- | --- | --- | --- | --- | --- |
| Cc1c(F)c(N2CC3CC2CN3)nc2c1c(=O)c(C(=O)O)cn2C1CC1 (stereo not given) | 0.002 µg/mL (≈ 0.00558 µM) | 0.016 µg/mL (≈ 0.0446 µM) | 0.002 µg/mL (≈ 0.00558 µM) | 0.13 µg/mL (≈ 0.363 µM) | 0.03 µg/mL (≈ 0.0837 µM) | 0.13 µg/mL (≈ 0.363 µM) | 0.002 µg/mL (≈ 0.00558 µM) | 0.016 µg/mL (≈ 0.0446 µM) | 0.25 µg/mL (≈ 0.698 µM) | 0.002 µg/mL (≈ 0.00558 µM) | 1 µg/mL (≈ 2.79 µM) | 0.48 | solubility [12]: 20 µg/mL (≈ 55.8 µM); ED50 [13]: 5.4 mg/kg; ED50 [14]: 43 mg/kg; ED50 [15]: 2.7 mg/kg; ED50 [16]: 0.9 mg/kg; LD50 [17]: 1750 mg/kg; LD50 [18]: 131 mg/kg |
| Cc1c(F)c(N2CC[C@H](N)C2)nc2c1c(=O)c(C(=O)O)cn2-c1ccc(F)cc1F | 0.002 µg/mL (≈ 0.00478 µM) | 0.03 µg/mL (≈ 0.0717 µM) | 0.002 µg/mL (≈ 0.00478 µM) | 0.06 µg/mL (≈ 0.143 µM) | 0.03 µg/mL (≈ 0.0717 µM) | 0.03 µg/mL (≈ 0.0717 µM) | 0.002 µg/mL (≈ 0.00478 µM) | 0.008 µg/mL (≈ 0.0191 µM) | 0.25 µg/mL (≈ 0.598 µM) | 0.002 µg/mL (≈ 0.00478 µM) | 0.25 µg/mL (≈ 0.598 µM) | 1.22 | solubility [12]: 50 µg/mL (≈ 120 µM); ED50 [13]: 1.7 mg/kg; ED50 [14]: 7.9 mg/kg; ED50 [15]: 2.2 mg/kg; ED50 [16]: 1.8 mg/kg; LD50 [17]: 2500 mg/kg; LD50 [18]: 84 mg/kg |
| O=C(O)c1cn(-c2ccc(F)cc2F)c2nc(N3CC4CC3CN4)c(F)cc2c1=O (stereo not given) | 0.008 µg/mL (≈ 0.0192 µM) | 0.06 µg/mL (≈ 0.144 µM) | 0.016 µg/mL (≈ 0.0384 µM) | 0.5 µg/mL (≈ 1.2 µM) | 0.06 µg/mL (≈ 0.144 µM) | 0.25 µg/mL (≈ 0.6 µM) | 0.016 µg/mL (≈ 0.0384 µM) | 0.03 µg/mL (≈ 0.0721 µM) | 0.25 µg/mL (≈ 0.6 µM) | 0.004 µg/mL (≈ 0.00961 µM) | 1 µg/mL (≈ 2.4 µM) | – | dose excreted [20]: 7%; ED50 [13]: 9.5 mg/kg; half-life [21]: 1.72 h; T1/2 [22]: 1.48 h; ED50 [15]: 2.7 mg/kg |
| N[C@H]1CCN(c2nc3c(c(-c4ccccc4)c2F)c(=O)c(C(=O)O)cn3C2CC2)C1 | 2 µg/mL (≈ 4.9 µM) | 8 µg/mL (≈ 19.6 µM) | 2 µg/mL (≈ 4.9 µM) | 64 µg/mL (≈ 157 µM) | 16 µg/mL (≈ 39.2 µM) | 8 µg/mL (≈ 19.6 µM) | 2 µg/mL (≈ 4.9 µM) | 16 µg/mL (≈ 39.2 µM) | 32 µg/mL (≈ 78.3 µM) | 1 µg/mL (≈ 2.45 µM) | 125 µg/mL (≈ 306 µM) | – | – |
| CCc1c(F)c(N2CCNCC2)nc2c1c(=O)c(C(=O)O)cn2C1CC1 | 1 µg/mL (≈ 2.77 µM) | 4 µg/mL (≈ 11.1 µM) | 1 µg/mL (≈ 2.77 µM) | 16 µg/mL (≈ 44.4 µM) | 1 µg/mL (≈ 2.77 µM) | 0.25 µg/mL (≈ 0.694 µM) | 0.5 µg/mL (≈ 1.39 µM) | 8 µg/mL (≈ 22.2 µM) | 16 µg/mL (≈ 44.4 µM) | 0.5 µg/mL (≈ 1.39 µM) | 1 µg/mL (≈ 2.77 µM) | – | – |
| Cc1c(F)c(N2CCNCC2)nc2c1c(=O)c(C(=O)O)cn2-c1ccc(F)cc1F | 0.03 µg/mL (≈ 0.0717 µM) | 0.13 µg/mL (≈ 0.311 µM) | 0.03 µg/mL (≈ 0.0717 µM) | 1 µg/mL (≈ 2.39 µM) | 0.25 µg/mL (≈ 0.598 µM) | 0.25 µg/mL (≈ 0.598 µM) | 0.016 µg/mL (≈ 0.0382 µM) | 0.25 µg/mL (≈ 0.598 µM) | 1 µg/mL (≈ 2.39 µM) | 0.016 µg/mL (≈ 0.0382 µM) | 4 µg/mL (≈ 9.56 µM) | – | – |

Further lines, with some results ahead:

| MIC [1] | MIC [2] | MIC [3] | MIC [4] | MIC [5] | MIC [6] | MIC [7] | MIC [8] | MIC [9] | MIC [10] | MIC [11] | SMILES | logD [19] | also measured |
| --- | --- | --- | --- | --- | --- | --- | --- | --- | --- | --- | --- | --- | --- |
| 0.03 µg/mL (≈ 0.0861 µM) | 0.13 µg/mL (≈ 0.373 µM) | 0.03 µg/mL (≈ 0.0861 µM) | 0.06 µg/mL (≈ 0.172 µM) | 0.25 µg/mL (≈ 0.718 µM) | 0.008 µg/mL (≈ 0.023 µM) | 0.004 µg/mL (≈ 0.0115 µM) | 0.13 µg/mL (≈ 0.373 µM) | 0.25 µg/mL (≈ 0.718 µM) | 0.02 µg/mL (≈ 0.0574 µM) | 1 µg/mL (≈ 2.87 µM) | CC(C)(C)n1cc(C(=O)O)c(=O)c2cc(F)c(N3CC[C@H](N)C3)nc21 | – | – |
| 0.008 µg/mL (≈ 0.0198 µM) | 0.06 µg/mL (≈ 0.148 µM) | 0.016 µg/mL (≈ 0.0396 µM) | 0.13 µg/mL (≈ 0.322 µM) | 0.06 µg/mL (≈ 0.148 µM) | 0.06 µg/mL (≈ 0.148 µM) | 0.008 µg/mL (≈ 0.0198 µM) | 0.03 µg/mL (≈ 0.0742 µM) | 0.25 µg/mL (≈ 0.618 µM) | 0.008 µg/mL (≈ 0.0198 µM) | 0.5 µg/mL (≈ 1.24 µM) | N[C@H]1CCN(c2nc3c(cc2F)c(=O)c(C(=O)O)cn3-c2ccc(F)cc2F)C1 | – | – |
| 0.03 µg/mL (≈ 0.0819 µM) | 0.06 µg/mL (≈ 0.164 µM) | 0.13 µg/mL (≈ 0.355 µM) | 4 µg/mL (≈ 10.9 µM) | 0.25 µg/mL (≈ 0.682 µM) | 0.03 µg/mL (≈ 0.0819 µM) | 0.03 µg/mL (≈ 0.0819 µM) | 0.5 µg/mL (≈ 1.36 µM) | 1 µg/mL (≈ 2.73 µM) | 0.03 µg/mL (≈ 0.0819 µM) | 16 µg/mL (≈ 43.7 µM) | CC(C)(CF)n1cc(C(=O)O)c(=O)c2cc(F)c(N3CC[C@H](N)C3)nc21 | -0.56 | – |
| 0.03 µg/mL (≈ 0.0861 µM) | 0.06 µg/mL (≈ 0.172 µM) | 0.06 µg/mL (≈ 0.172 µM) | 1 µg/mL (≈ 2.87 µM) | 0.06 µg/mL (≈ 0.172 µM) | 1 µg/mL (≈ 2.87 µM) | 0.06 µg/mL (≈ 0.172 µM) | 0.13 µg/mL (≈ 0.373 µM) | 0.5 µg/mL (≈ 1.44 µM) | 0.02 µg/mL (≈ 0.0574 µM) | 8 µg/mL (≈ 23 µM) | CC(C)(C)n1cc(C(=O)O)c(=O)c2cc(F)c(N3CCNCC3)nc21 | -0.33 | solubility [12]: 820 µg/mL (≈ 2350 µM) |
| 0.03 µg/mL (≈ 0.0789 µM) | 0.5 µg/mL (≈ 1.31 µM) | 0.25 µg/mL (≈ 0.657 µM) | 2 µg/mL (≈ 5.26 µM) | 0.5 µg/mL (≈ 1.31 µM) | 2 µg/mL (≈ 5.26 µM) | 0.25 µg/mL (≈ 0.657 µM) | 0.5 µg/mL (≈ 1.31 µM) | 2 µg/mL (≈ 5.26 µM) | 0.016 µg/mL (≈ 0.0421 µM) | 2 µg/mL (≈ 5.26 µM) | Cc1c(F)c(N2CC[C@H](N)C2)nc2c1c(=O)c(C(=O)O)cn2C(C)(C)CF | – | – |
